Measurements of several laboratories.
Protocols differ between the studies behind these lines.
Target: Serine/threonine-protein kinase 26 (STK26, Homo sapiens, UniProt Q9P289)

SMILES | effect on | mode | method | concentration | endpoint | value
COc1ccnn2ncc(-c3ccnc(N(C)C)n3)c12 | cell-free assay |  |  | 1 µM | remaining signal | 86%
N#CC1(c2ccccn2)CCN(Cc2cc(C(=O)N3CCCC3)c(=O)n3ccccc23)CC1 | cell-free assay |  | competition with immobilised ligand | 1 µM | remaining binding | 100%
CC(C)(C)C(=O)c1sc(NC2CCCCC2)nc1N | enzyme activity | inhibitor |  | 10 µM | remaining activity | 90%
COc1cc(-c2cc(-c3ccc(N4CCNCC4)cc3)cnc2C)cc(OC)c1OC | enzyme activity | inhibitor |  | 0.1 µM | inhibition | 9%
Cc1sc(C(=O)NC2COC2)cc1-n1cc(NC(=O)Nc2c(F)cccc2Cl)cn1 | enzyme activity | inhibitor |  | 10 µM | remaining activity | 72.4%
O=C(NC[C@@H]1[C@H]2CN(C(=O)OCc3cc(C(F)(F)F)cc(C(F)(F)F)c3)C[C@@H]12)c1ccc2[nH]nnc2c1 | cell-free assay |  | competition with immobilised ligand | 1 µM | remaining binding | 76%
COc1cc2ncnc(Nc3ccc(Oc4ccccc4)c(C)c3C)c2cc1OC | enzyme activity | inhibitor |  | 1 µM | inhibition | 21%
Cc1nccc(COC(=O)N2C[C@@H]3[C@@H](CNC(=O)c4ccc5[nH]nnc5c4)[C@@H]3C2)n1 | cell-free assay |  | competition with immobilised ligand | 1 µM | remaining binding | 77%
CN1CC(Oc2cnc(C#N)cc2-c2ccn3nc(NC(=O)C4CC4)cc3c2)C1 | enzyme activity | inhibitor |  | 1 µM | inhibition | -9%
COc1cc(-c2cc(-c3ccc(N4CCNCC4)cc3)cnc2N)cc(OC)c1OC | enzyme activity | inhibitor |  | 1 µM | inhibition | 1%
Cc1cnn2ncc(-c3ccnc(N(C)C)n3)c2c1 | cell-free assay |  |  | 1 µM | remaining signal | 98%
Cc1cnc(NC2CCOCC2)nc1-n1cnc(C(=O)NC(CN)c2cc(F)cc(Cl)c2)c1 (centres unmarked) | enzyme activity | inhibitor | radiometric | 1 µM | remaining activity | 109%
CCN1CCC2(CC1)NC(=O)c1c(c3ccc(Cl)c(Cl)c3n1C)C2C#N (racemic) | thermal stability |  | DSF | 10 µM | ΔTm | -0.2 °C
FC(F)c1nc2ccccc2n1-c1nc(N2CCOCC2)nc(N2CCOCC2)n1 | enzyme activity | inhibitor |  | 10 µM | remaining activity | 88%
c1cnn2ncc(-c3ccnc(N4CCC45COC5)n3)c2c1 | cell-free assay |  |  | 1 µM | remaining signal | 64%
CN(C(=O)c1ccccc1)c1cc(N(C)c2ccc3c(c2)CCc2ccc(C(=O)NCCN4CCOCC4)cc2C3=O)ccc1F | cell-free assay |  | competition with immobilised ligand | 1 µM | remaining binding | 78%
CC(C)(C)c1nc(-c2cccc(NS(=O)(=O)c3c(F)cccc3F)c2F)c(-c2ccnc(N)n2)s1 | enzyme activity | inhibitor | radiometric | 1 µM | remaining activity | 103%
N#CC1c2c([nH]c3c(Cl)c(Cl)ccc23)C(=O)NC12CCCCC2 (racemic) | thermal stability |  | DSF | 10 µM | ΔTm | 0.1 °C
Cn1c(=O)n(-c2ccc(C(C)(C)C#N)cc2)c2c3cc(-c4cnc5ccccc5c4)ccc3ncc21 | enzyme activity | inhibitor |  | 10 µM | remaining activity | 100%

SMILES | effect on | mode | method | concentration | endpoint | value
CN(C)c1nccc(-c2cnn3ncccc23)n1 | cell-free assay |  |  | 1 µM | remaining signal | 100%
COc1cccc2c(NCc3ccccc3)nc(-n3c(N)nc4ccccc43)nc12 | target engagement in cells | inhibitor | chemoproteomics | 20 mM | inhibition | 31.1%
Cc1cc(NC(=O)c2cccc3cc(-c4cccc5[nH]nc(N)c45)ccc23)ccc1F | enzyme activity | inhibitor |  | 0.1 µM | activity vs control | 107%
COc1cc(Cl)c(C(=O)N[C@@H](CN[C@H]2CC[C@@H](N)CC2)Cc2ccc(C#N)cc2)cc1-c1ccc(CN[C@H](C)c2ccc(C)cc2)o1 | enzyme activity | inhibitor |  | 1 µM | remaining activity | 94%
CN(C)C(=O)Cn1cc(-c2nc(C3(c4ccc(-c5cnc(N)nc5)cc4)CC3)no2)cn1 | cell-free assay |  | competition with immobilised ligand | 1 µM | remaining binding | 89%
CCCCNc1ncc2c(-c3ccc(F)cc3)nn(C[C@H]3CC[C@H](N)CC3)c2n1 | target engagement in cells | inhibitor | chemoproteomics | 20 mM | inhibition | 1.8%
Cc1noc([C@H]2C[C@@H](c3ccc(C(F)(F)F)cc3)CN(C(=O)N3CCS(=O)(=O)C3)C2)n1 | cell-free assay |  | competition with immobilised ligand | 1 µM | remaining binding | 74%
CN(c1nccc(-c2cnn3ncccc23)n1)C1CC1 | cell-free assay |  |  | 1 µM | remaining signal | 100%
CC/C(=N\NC(=O)NCc1cccc(O)c1)c1ccc(O)c(C)c1O | enzyme activity | inhibitor |  | 0.1 µM | inhibition | 1.3%
CN(C)C1CCN(CC#Cc2nn(C3CCCC3)c3nc(NCc4ccccc4)ncc23)C1 (centres unmarked) | enzyme activity | inhibitor | FRET | 0.1 µM | inhibition | 9%
O=C1Nc2ccc(Cl)cc2C1=Cc1cc(Cl)c(O)c(Cl)c1 | cell-free assay |  |  | 0.5 µM | remaining signal | 101%
c1ccc(N2CCN(Cc3nc4ccccc4[nH]3)CC2)nc1 | binding |  | competition with immobilised ligand | 1 µM | remaining binding | 100%
Cn1c2c(Cl)c(Cl)ccc2c2cc(N)[nH]c(=O)c21 | thermal stability |  | DSF | 10 µM | ΔTm | 1.5 °C
Oc1ccc(-c2nc(-c3ccncc3)c(-c3ccc(F)cc3)[nH]2)cc1 | cell-free assay |  |  | 0.5 µM | remaining signal | 101%
COc1cc(Nc2cnc(C#N)c(O[C@H](C)CN(C)C)n2)ncc1-c1cnn(C)c1 | enzyme activity | inhibitor | radiometric | 10 µM | remaining activity | 42%
FC(F)(F)Oc1cccc(-c2cnc3ccc(-c4ccncc4)nn23)c1 | enzyme activity | inhibitor | radiometric | 5 µM | activity vs control | 87%
N[C@@H]1CCN(c2nccc(-c3cnn4ncccc34)n2)C1 | cell-free assay |  |  | 1 µM | remaining signal | 100%
CN1CCC2(CC1)NC(=O)c1c(c3ccc(Cl)c(Cl)c3n1C)C2C#N (racemic) | thermal stability |  | DSF | 10 µM | ΔTm | 1.7 °C
O=C1NC(c2ccccn2)Sc2ccccc21 (centres unmarked) | cell-free assay |  | competition with immobilised ligand | 1 µM | remaining binding | 80%
